Measured values from different studies.
Each line is one published result; the experiments were not run side by side.
CDK1: Cyclin-dependent kinase 1 (CDK1, Homo sapiens, UniProt P06493)
DPP4: Dipeptidyl peptidase 4 (DPP4, Homo sapiens, UniProt P27487)

| Compound | target | assay | conditions | quantity | result |
| --- | --- | --- | --- | --- | --- |
| C=CC(=O)N1CCC(COCC(=O)N2CCN(c3nc(-c4cnc(N)nc4C(F)F)nc(N4CCOC[C@@H]4C)n3)CC2)CC1 | Calcium/calmodulin-dependent protein kinase kinase 2 (CAMKK2, Homo sapiens, UniProt Q96RR4) | binding, competition with immobilised ligand | 1 µM | remaining binding | 99% |
| Cc1cc2cc(Oc3ccnc(Nc4cccc(CS(=O)(=O)NCCN(C)C)c4)n3)ccc2[nH]1 | CDK1 | enzyme activity, inhibitor, ADP detection | 10 µM | inhibition | 51.5% |
| Cn1c(=O)cc(N2CCC(N)CC2)n(Cc2nc3ccc(Br)cc3c(=O)n2-c2cccc(F)c2)c1=O | DPP4 | enzyme activity, inhibitor | 20 µM | inhibition | 46.8% |
| O=C1NC(=NCc2cccs2)S/C1=C\c1ccc2ncccc2c1 | CDK1 | enzyme activity, inhibitor, ADP detection | 10 µM | inhibition | 100% |
| CC(=O)c1c(C)c2cnc(Nc3ccc(N4CCNCC4)cn3)nc2n(C2CCCC2)c1=O | Cyclin-dependent kinase 9 (CDK9, Homo sapiens, UniProt P50750) | enzyme activity, inhibitor, ADP detection | 1 µM | activity vs control | 106% |
| Cc1cc([C@@H](C)Nc2ccccc2C(=O)O)c2nc(N3CCC(F)(F)CC3)c(C#N)c(=O)n2c1 | Mitogen-activated protein kinase 3 (MAPK3, Homo sapiens, UniProt P27361) | binding, competition with immobilised ligand | 1 µM | remaining binding | 100% |
| Cn1c(=O)cc(N2CCC(N)CC2)n(Cc2nc3ccccc3c(=O)n2-c2cccc(C(F)(F)F)c2)c1=O | DPP4 | enzyme activity, inhibitor | 20 µM | inhibition | 25.6% |
| CN(C)c1ncnc2c1ncn2[C@@H]1O[C@H](CCl)[C@@H](NC(=O)[C@@H](CSC(c2ccccc2)c2ccccc2)NC(=O)OC(C)(C)C)[C@H]1O | Aminopeptidase N (ANPEP, Homo sapiens, UniProt P15144) | enzyme activity, inhibitor, fluorescence | 10 µM | inhibition | 0% |
| COc1ccc(S(=O)(=O)N(CC(=O)NO)CC(C)C)cc1 | Stromelysin-2 (Homo sapiens, UniProt P09238) | enzyme activity, inhibitor | 0.5 µM | inhibition | 47.4% |
| COc1cc(-c2cncc3c2CN(C)Cc2cc(N4CCNCC4)ccc2-3)cc(OC)c1OC | Cyclin-dependent kinase 9, with cyclin T1 (CDK9, Homo sapiens, UniProt P50750) | enzyme activity, inhibitor | 1 µM | remaining activity | 100% |
| CCO[C@@H](Cc1ccc(OCCc2ccc(OS(C)(=O)=O)cc2)cc1)C(=O)O | CDK1 | enzyme activity, inhibitor, ADP detection | 100 µM | inhibition | 96.9% |
| Cn1c(=O)cc(N2CCC(N)CC2)n(Cc2nc3ccccc3c(=O)n2-c2ccc(F)c(Cl)c2)c1=O | DPP4 | enzyme activity, inhibitor | 20 µM | inhibition | 32.5% |
| CNc1ncc2c(/C=C/C(=O)N3CCC(OC)CC3)nn(Cc3cccc(C(F)(F)F)c3)c2n1 | RAC-alpha serine/threonine-protein kinase (AKT1, Homo sapiens, UniProt P31749) | enzyme activity, inhibitor, radiometric | 1 µM | remaining activity | 101% |
